Data on 6 compounds can be found in publication PMC2645950 (Journal of medicinal chemistry, 2008).

Substitutions are numbered along the chain they refer to.

One data set concerns alkyltransferase. The note with it: BG free base; cited from earlier work.
Data set [1] has as its target T1, human alkyltransferase (wild type) (Homo sapiens, UniProt P16455).
T1 sequence (P16455 1-207): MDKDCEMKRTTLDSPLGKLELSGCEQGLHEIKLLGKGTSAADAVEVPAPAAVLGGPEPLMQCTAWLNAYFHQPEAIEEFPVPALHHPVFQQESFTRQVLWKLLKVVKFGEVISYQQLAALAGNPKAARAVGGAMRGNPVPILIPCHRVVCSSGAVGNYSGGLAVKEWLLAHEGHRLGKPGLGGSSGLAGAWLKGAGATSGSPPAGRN
Particulars: cited from earlier work.

The target in data set [2] is T2, S159A mutant alkyltransferase (Homo sapiens, UniProt P16455, S159A).
T2 sequence (P16455 1-207 S159A): T1 sequence (P16455 1-207) with S159A
Nature of the data set: Inactivation of purified S159A mutant alkyltransferase in vitro. Particulars: 30 min at 37°C. The data set is classed as biochemical.

Data set [3] is described as follows: Stability in aqueous solution. Particulars: for rearrangement to N^6-substituted 2-aminoadenine in heated water: heating. The data set is classed as physicochemical.
A short description of a further data set: Solubility. Particulars: at physiological pH. In kind it is physicochemical.
Another data set has as its system HT29 cells. Nature of the data set: Sensitization of HT29 cells to killing by BCNU. The data set is classed as cell-based, human. Particulars: 2 h exposure prior to 40 μM BCNU; colony forming assay. An outline of the steps: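 HT29 cells in RPMI 1640 with 10% FBS. 24 h after plating, cells get test compound at varied concentrations for 2 h, then 40 μM BCNU for 2 h. Medium is then replaced with inhibitor-containing, BCNU-free medium for 16–18 h. Cells are replated at 250–1000 per 25 cm2 flask and grown 8 days. Colonies are saline-washed, stained with 0.5% crystal violet in ethanol, and counted.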

In data set [4] the target is T1, human alkyltransferase (wild type). The data set is described as follows: Inactivation of purified recombinant human alkyltransferase in vitro. The data set is classed as biochemical. The note with it: for less effective than BG: ortho-substituted BG derivatives.

`Nc1nc(OCc2ccccc2)c2nc[nH]c2n1` [BG, O^6-Benzylguanine]: the “rate constant for the reaction” value in the data set with alkyltransferase is around 600 M⁻¹ s⁻¹. Further, in data set [1], the “enhancement of inactivation of alkyltransferase by the presence of DNA” value was 3–4 fold.
In the case of `NCc1ccc(COc2nc(N)nc3nc[nH]c23)cc1` [Compound 1, O^6-[4-(Aminomethyl)benzyl]guanine], the 50% inhibitory concentration (IC50) is 28 nM in data set [2] (ED50 + DNA, + DNA) and 160 nM in data set [2] (ED50 No DNA, no DNA). The “rearrangement to N^6-substituted 2-aminoadenine in heated water” value in data set [3] is “not observed”.
With `NCc1cccc(COc2nc(N)nc3nc[nH]c23)c1` [Compound 2, O^6-[3-(Aminomethyl)benzyl]guanine], in “Solubility”, the “solubility relative to BG” value is on record as “approx. 1000 times”. Further, the “sensitizing HT29 cells to BCNU” value with HT29 cells is on record as “much more effective than compound 1”. Besides, the “rearrangement to N^6-substituted 2-aminoadenine in heated water” value in data set [3] is recorded as “not observed”.
`NCc1ccccc1COc1nc(N)nc2nc[nH]c12` [Compound 3, O^6-[2-(Aminomethyl)benzyl]guanine]: in data set [4], the “less effective than BG” value is listed as above 200 fold. The “half life of rearrangement of 3 to 7” value in data set [3] (aqueous solution, 37°C (0.1 M sodium phosphate buffer pH 7.4, followed by UV, first order kinetics)) worked out at 51 h.
For the compound `Cc1ccccc1COc1nc(N)nc2nc[nH]c12` [Compound 6, O^6-[2-(Methyl)benzyl]guanine], the “less effective than BG” value in data set [4] is reported as above 200 fold.
In the case of `Nc1nc(NCc2ccccc2CO)c2[nH]cnc2n1` [Compound 7, N^6-[2-(Hydroxymethyl)benzyl]-2-aminoadenine], the inhibition at 1000 µM in data set [4] (read-out: inhibition of alkyltransferase) was below 10%.
